Broadly, the IC50 is the point on the concentration scale where inhibition reaches its midpoint. The term logP denotes a log measure of how a compound divides between an organic and an aqueous phase.

Some results are limits rather than exact numbers.

Experimental findings from ChEMBL document CHEMBL1146369, “Novel and versatile methodology for synthesis of cyclic imides and evaluation of their cytotoxic, DNA binding, apoptotic inducing activities and molecular modeling study” (Eur J Med Chem, 2007) are described below.

One data set concerns Vero. In words: Cytotoxicity against Vero cells. The following applies: Chlorocebus sabaeus. In kind it is cell-based. Put shortly: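 Confluent Vero monolayers in 96-well trays, DMEM with 10% calf serum, exposed in triplicate to 1–500 µM for 48 h at 37 °C. Cells then fixed with 3.7% formaldehyde, rinsed and examined visually. IC50 taken as the concentration causing about 50% loss of monolayer.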

The test system of data set [1] is Neutrophil. In words: Apoptotic activity in human blood neutrophils after 24 hrs. Also noted: concentration or dose not given beside the values. In kind it is functional. Put shortly: (§1)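 Neutrophils (>98% pure) isolated from peripheral blood of healthy donors by dextran sedimentation and discontinuous plasma Percoll gradients. Cultured at 37 °C, 5% CO2 in RPMI 1640 with 10% autologous platelet-rich-plasma-derived serum. Compound given at 50 µM in DMSO; controls were untreated cells and 0.01% DMSO. Apoptosis scored by May-Grunwald Giemsa morphology, 500 cells/slide, at 0–72 h. Mean ± SD, n = 3-5.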

Data set [2] relates to Neutrophil. In words: Apoptotic activity in human blood neutrophils after 48 hrs. In kind it is functional. Also noted: concentration or dose not given beside the values. Put shortly: as §1
Data set [3] deals with Neutrophil. In words: Apoptotic activity in human blood neutrophils after 72 hrs. In kind it is functional. Also noted: concentration or dose not given beside the values. Put shortly:
as §1

A short description of data set [4]: Partition coefficient, log P of the compound. In kind it is physicochemical. As to conditions: octanol/water.
Data set [5] is described as follows: Binding affinity to DNA by methyl green/DNA displacement assay. The following applies: Homo sapiens.

In the case of `CCN1C(=O)c2cccnc2C1=O`, the concentration for half-maximal inhibition (IC50) in the data set with Vero is over 100 µM.
Still for that read-out and setting: the result for `C[C@H](c1ccccc1)N1C(=O)c2cccnc2C1=O` reads 81 µM; that for `COc1ccc(CN2C(=O)c3cccnc3C2=O)cc1OC`, over 100 µM.
On the same count and under the same terms, the result for `C[C@@H](c1ccccc1)N1C(=O)[C@@H]2C3C=CC(CC3)[C@@H]2C1=O` reads 49 µM; that for `O=C1c2nccnc2C(=O)N1c1ccccc1`, 71 µM.
For the molecule `Cc1cccc(C)c1N1C(=O)c2cccnc2C1=O`, the half-maximal inhibitory concentration (IC50) in the data set on Vero was 20 µM. For the same molecule, the Activity in the data set with Neutrophil [1] amounted to 22.21%; with Neutrophil [2] it was 35%; in the data set on Neutrophil [3], 44.16%. This molecule yielded a log partition coefficient (logP) in data set [4] of 3.2. The C50 in data set [5] stood at 64 µg/mL.
Regarding `Cc1cccc(C)c1N1C(=O)[C@@H]2C3C=CC(CC3)[C@@H]2C1=O`, 13 µM corresponded to half-maximal inhibition in the data set with Vero (IC50). In addition, the Activity amounted to 38.4% with Neutrophil [1], 53.2% in the data set with Neutrophil [2] and 67.98% in the data set on Neutrophil [3]. In data set [4], this molecule showed a log partition coefficient (logP) of 3.1. In addition, the C50 in data set [5] came to 53 µg/mL.
As to `O=C1c2nccnc2C(=O)N1c1ccc(C(F)(F)F)cc1`, in the data set with Vero, the concentration for half-maximal inhibition (IC50) was determined as 80 µM.
For `O=C1[C@@H]2C3C=CC(CC3)[C@@H]2C(=O)N1Cc1ccc(Cl)cc1`, the midpoint of inhibition with Vero, the IC50, lay at 51 µM.
In the case of `O=C1[C@@H]2C3C=CC(CC3)[C@@H]2C(=O)N1Cc1ccccc1`, the IC50 in the data set with Vero amounted to 74 µM. This molecule came in with a lipophilicity (logP) in data set [4] of 2.3.
Regarding `Cc1cccc(C)c1N1C(=O)c2nccnc2C1=O`, the IC50 in the data set with Vero stood at 18 µM. Further, the figures for the Activity in the data set with Neutrophil [1], with Neutrophil [2] and in the data set with Neutrophil [3] were 28%, 42.03% and 50.1%, respectively. Also, the logP in data set [4] was found to be 2.7. In data set [5], this molecule came in with a C50 of 59 µg/mL.
Consider `O=C1c2cccnc2C(=O)N1Cc1ccc(Cl)cc1`, for which the IC50 in the data set with Vero came out at 95 µM.
The molecule `O=C1c2ccccc2C(=O)N1Cc1ccccc1` displayed an IC50 with Vero of 100 µM.
The molecule `CC(C)c1cccc(C(C)C)c1N1C(=O)c2ccccc2C1=O` registered an IC50 with Vero of 23 µM. Also, the Activity in the data set on Neutrophil [1] stood at 15.56%; with Neutrophil [2], 30.2%; with Neutrophil [3] it was 39.1%. The same molecule yielded a logP in data set [4] of 5.1.
The corresponding values for `CC(C)c1cccc(C(C)C)c1N1C(=O)c2nccnc2C1=O` are 20 µM, 24.07%, 38.1%, 46.11% and 4.2.
In the data set on Vero, `O=C1c2nccnc2C(=O)N1CCc1ccccc1` displayed a half-inhibitory concentration (IC50) of over 100 µM.
Still for that read-out and setting: next, `C[C@@H](c1ccccc1)N1C(=O)c2cccnc2C1=O`: 92 µM.
Consider `CCCCCc1ccc(N2C(=O)c3nccnc3C2=O)cc1`, for which it took 16 µM to reach half-maximal inhibition in the data set with Vero (IC50). For the same molecule, the results for the Activity with Neutrophil [1], with Neutrophil [2] and in the data set on Neutrophil [3] were 31.1%, 49.2% and 60%, respectively. The logP in data set [4] stood at 3.8. Moreover, the C50 in data set [5] amounted to 42 µg/mL.
Take `O=C1[C@@H]2C3C=CC(CC3)[C@@H]2C(=O)N1C12CC3CC(CC(C3)C1)C2`: in the data set on Vero, half-maximal inhibition (IC50) required 14 µM. Besides, the Activity worked out at 35.5% with Neutrophil [1], 53.2% with Neutrophil [2] and 68.11% in the data set with Neutrophil [3]. Besides, the log partition coefficient (logP) in data set [4] was determined as 2.2. In addition, in data set [5], the C50 was found to be 69 µg/mL.
The molecule `CCN1C(=O)c2nccnc2C1=O` gave an IC50 in the data set with Vero of over 100 µM.
Regarding `CC(C)(C)N1C(=O)c2nccnc2C1=O`, in the data set on Vero, the IC50 was 32 µM. In addition, the Activity in the data set on Neutrophil [1] is given as 12%; in the data set with Neutrophil [2], 27.6%; in the data set with Neutrophil [3] it was 33.91%. The molecule further had a log partition coefficient (logP) in data set [4] of 0.9.
For the molecule `O=C1c2cccnc2C(=O)N1c1ccc(C(F)(F)F)cc1`, the 50% inhibitory concentration (IC50) in the data set on Vero was found to be 87 µM.
Still for that read-out and setting: the result for `O=C1[C@@H]2C3C=CC(CC3)[C@@H]2C(=O)N1c1ccc(C(F)(F)F)cc1` reads 75 µM.
On the same count and under the same terms, the result for `O=C1[C@@H]2C3C=CC(CC3)[C@@H]2C(=O)N1c1ccccc1` reads 67 µM; that for `O=C1c2cccnc2C(=O)N1c1ccc(Cl)cc1`, 92 µM.
On to `CCCCCc1ccc(N2C(=O)[C@@H]3C4C=CC(CC4)[C@@H]3C2=O)cc1`, for which it took 10 µM to reach half-maximal inhibition with Vero (IC50). Besides, the Activity is 39.11% in the data set on Neutrophil [1], 58.06% in the data set with Neutrophil [2] and 70.01% in the data set on Neutrophil [3]. Also, the logP in data set [4] came out at 4.2. The molecule further gave a C50 in data set [5] of 31 µg/mL.
Consider `COc1ccc(CN2C(=O)c3nccnc3C2=O)cc1`, for which the half-maximal inhibitory concentration (IC50) with Vero was over 100 µM.
Same read-out and setting: the result for `O=C1c2ccccc2C(=O)N1c1ccccc1` [N-PHENYL-PHTHALIMIDE] reads 82 µM; that for `O=C1c2cccnc2C(=O)N1CCc1ccccc1`, over 100 µM.
The same measure, in the same setting: next, `COc1ccc(CN2C(=O)[C@@H]3C4C=CC(CC4)[C@@H]3C2=O)cc1`: 67 µM.
With `O=c1c(O)c(-c2ccc(O)c(O)c2)oc2cc(O)cc(O)c12` [QUERCETIN], the Activity in the data set on Neutrophil [1] was 39.9%; in the data set on Neutrophil [2], 49.9%; in the data set with Neutrophil [3] it was 71.3%.
In the data set with Vero, `O=C1c2cccnc2C(=O)N1Cc1ccccc1` yielded an IC50 of over 100 µM.
`CC(C)(C)N1C(=O)[C@@H]2C3C=CC(CC3)[C@@H]2C1=O` came in with an IC50 with Vero of 27 µM. The Activity with Neutrophil [1] stood at 12.82%; in the data set on Neutrophil [2] it was 29.76%; in the data set on Neutrophil [3] it was 35.64%. The molecule further registered a logP in data set [4] of 1.3.
For the molecule `O=C1c2nccnc2C(=O)N1Cc1ccc(Cl)cc1`, the midpoint of inhibition with Vero, the IC50, lay at 88 µM.
Take `CC(C)c1cccc(C(C)C)c1N1C(=O)[C@@H]2C3C=CC(CC3)[C@@H]2C1=O`: the concentration for half-maximal inhibition (IC50) with Vero stood at 16 µM. The Activity turned out to be 32.4% in the data set on Neutrophil [1], 49.11% with Neutrophil [2] and 59.2% with Neutrophil [3]. The logP in data set [4] is 4.6.
The corresponding values for `CC(C)(C)N1C(=O)c2cccnc2C1=O` are 33 µM, 11%, 25.07%, 30.23% and 1.4.
`O=C1[C@@H]2C3C=CC(CC3)[C@@H]2C(=O)N1CCc1ccccc1` yielded an IC50 with Vero of 87 µM. Also, the log partition coefficient (logP) in data set [4] was 2.5.
Regarding `CCCCCc1ccc(N2C(=O)c3cccnc3C2=O)cc1`, the IC50 with Vero was 18 µM. Further, the values for the Activity with Neutrophil [1], with Neutrophil [2] and in the data set on Neutrophil [3] were 32.11%, 47.05% and 57.87%, respectively. This molecule also came in with a log partition coefficient (logP) in data set [4] of 4.3. The molecule further came in with a C50 in data set [5] of 49 µg/mL.
Regarding `O=C1c2ccccc2C(=O)N1CCc1ccccc1`, the IC50 with Vero was 100 µM.
Still for that read-out and setting: next, `C[C@@H](c1ccccc1)N1C(=O)c2nccnc2C1=O`: 85 µM.
As to `O=C1[C@@H]2C3C=CC(CC3)[C@@H]2C(=O)N1c1ccc(Cl)cc1`, in the data set on Vero, the half-maximal inhibitory concentration (IC50) amounted to 77 µM.
`O=C1c2cccnc2C(=O)N1C12CC3CC(CC(C3)C1)C2`: half-maximal inhibition with Vero (IC50) was put at 18 µM. For the same molecule, the Activity is on record as 31.1% with Neutrophil [1], 46% in the data set with Neutrophil [2] and 56.1% in the data set with Neutrophil [3]. In data set [4], this molecule displayed a logP of 2.3.
In turn, `O=c1[nH]cc(F)c(=O)[nH]1` [FLUOROURACIL] registered an IC50 with Vero of 0.2 µM.
In the data set on Vero, `C[C@H](c1ccccc1)N1C(=O)[C@@H]2C3C=CC(CC3)[C@@H]2C1=O` had a half-inhibitory concentration (IC50) of 43 µM.
`O=C1c2nccnc2C(=O)N1C12CC3CC(CC(C3)C1)C2` showed a concentration for half-maximal inhibition (IC50) in the data set with Vero of 18 µM. In addition, the Activity in the data set on Neutrophil [1] amounted to 30.01%; with Neutrophil [2], 45.1%; in the data set on Neutrophil [3], 54.05%. The molecule further registered a lipophilicity (logP) in data set [4] of 1.8.
Consider `O=C1c2cccnc2C(=O)N1c1ccccc1`, for which the IC50 with Vero amounted to 72 µM.
On the same count and under the same terms, the result for `C[C@H](c1ccccc1)N1C(=O)c2nccnc2C1=O` reads 79 µM; that for `O=C1c2nccnc2C(=O)N1c1ccc(Cl)cc1`, 86 µM; that for `COc1ccc(CN2C(=O)c3nccnc3C2=O)cc1OC`, over 100 µM.
In the case of `CC(C)c1cccc(C(C)C)c1N1C(=O)c2cccnc2C1=O`, the IC50 in the data set on Vero worked out at 21 µM. Also, the Activity in the data set on Neutrophil [1] is 19.1%; in the data set on Neutrophil [2], 32.77%; in the data set with Neutrophil [3] it was 41.62%. Also, the logP in data set [4] stood at 4.6.
`O=C1c2ccccc2C(=O)N1C12CC3CC(CC(C3)C1)C2` returned an IC50 with Vero of 20 µM. Besides, the values for the Activity with Neutrophil [1], with Neutrophil [2] and with Neutrophil [3] were 21.11%, 34.66% and 42.01%, respectively. In data set [4], this molecule came in with a log partition coefficient (logP) of 2.7.
For the molecule `O=C1c2nccnc2C(=O)N1Cc1ccccc1`, the concentration for half-maximal inhibition (IC50) in the data set on Vero was over 100 µM.
The same measure, in the same setting: the result for `COc1ccc(CN2C(=O)c3cccnc3C2=O)cc1` reads over 100 µM.
On to `C[C@@H](c1ccccc1)N1C(=O)c2ccccc2C1=O`, for which the IC50 in the data set with Vero was over 100 µM.
The molecule `COc1ccc(CN2C(=O)[C@@H]3C4C=CC(CC4)[C@@H]3C2=O)cc1OC` came in with a half-inhibitory concentration (IC50) in the data set on Vero of 63 µM.
Take `CCN1C(=O)[C@@H]2C3C=CC(CC3)[C@@H]2C1=O`: the IC50 in the data set on Vero was over 100 µM. Moreover, in data set [4], the logP came out at 0.8.
